The target of assay [1] is Fibroblast growth factor receptor 4 (Homo sapiens, UniProt P22455). The experiment in a line: Inhibition of N-terminal GST-tagged human FGFR4 cytoplasmic domain (460-802 end amino acids residues) expressed in baculovirus expression system preincubated for 30 to 120 mins followed by incubation with substrate and ATP for 30 mins by off-chip mobility shift assay.
The target of assay [2] is Fibroblast growth factor receptor 2 (Homo sapiens, UniProt P21802). Nature of the assay: Inhibition of N-terminal GST-tagged human FGFR2 cytoplasmic domain (399-821 end amino acids residues) expressed in baculovirus expression system preincubated for 30 to 120 mins followed by incubation with substrate and ATP for 30 mins by off-chip mobility shift assay.
Chain of Fibroblast growth factor receptor 2 (P21802 whole entry, the tested form may be a part): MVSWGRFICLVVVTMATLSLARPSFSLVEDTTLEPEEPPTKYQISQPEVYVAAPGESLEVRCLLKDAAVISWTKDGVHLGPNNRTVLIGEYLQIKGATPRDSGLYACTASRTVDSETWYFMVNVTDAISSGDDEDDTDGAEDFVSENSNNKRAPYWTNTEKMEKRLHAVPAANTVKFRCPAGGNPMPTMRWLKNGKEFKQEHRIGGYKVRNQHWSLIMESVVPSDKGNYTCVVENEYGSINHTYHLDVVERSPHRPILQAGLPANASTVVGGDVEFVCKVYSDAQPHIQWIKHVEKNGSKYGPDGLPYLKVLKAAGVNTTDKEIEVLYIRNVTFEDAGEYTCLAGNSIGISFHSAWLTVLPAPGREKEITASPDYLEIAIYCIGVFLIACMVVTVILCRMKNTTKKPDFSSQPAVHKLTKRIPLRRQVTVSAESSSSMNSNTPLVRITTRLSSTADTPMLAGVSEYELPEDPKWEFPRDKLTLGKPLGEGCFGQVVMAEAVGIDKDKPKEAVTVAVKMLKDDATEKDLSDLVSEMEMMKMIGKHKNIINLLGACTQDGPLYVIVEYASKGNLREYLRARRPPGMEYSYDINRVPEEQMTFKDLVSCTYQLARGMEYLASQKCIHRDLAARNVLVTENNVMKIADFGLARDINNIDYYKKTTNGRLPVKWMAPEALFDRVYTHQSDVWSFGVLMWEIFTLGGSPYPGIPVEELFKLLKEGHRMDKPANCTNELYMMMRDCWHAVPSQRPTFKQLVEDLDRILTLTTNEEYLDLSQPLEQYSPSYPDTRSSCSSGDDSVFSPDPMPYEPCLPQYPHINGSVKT
Assay [3] concerns the target Vascular endothelial growth factor receptor 2 (Homo sapiens, UniProt P35968). The experiment in a line: Inhibition of N-terminal GST-tagged human VEGFR2 cytoplasmic domain (790-1356 end amino acid residue) expressed in baculovirus expression system preincubated for 30 to 120 mins followed by incubation with substrate and ATP for 30 mins by off-chip mobility shift assay. The method in brief:
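Recombinant VEGFR2 kinase preincubated with compound for 30 or 120 min at RT. Substrate plus ATP (75 µmol/L) added, 30 min at RT, then stopped with termination buffer and read by off-chip mobility shift. No-ATP wells set as 100% inhibition, DMSO wells as 0%. IC50 from Sigmoid-Emax nonlinear regression per experiment.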

Assay [4] has as its target Fibroblast growth factor receptor 1 (Homo sapiens, UniProt P11362). The experiment in a line: Inhibition of N-terminal GST-tagged human FGFR1 cytoplasmic domain (398-822 end amino acids residues) expressed in baculovirus expression system preincubated for 30 to 120 mins followed by incubation with substrate and ATP for 30 mins by off-chip mobility shift assay.
Assay [5] is described as follows: Antiproliferative activity against human UM-UC-14 cells harboring FGFR3 S249C mutation assessed as inhibition of cell growth incubated for 5 days by CellTier-Glo luminescent assay. The following applies: UMUC14, 120 h.
Assay [6] has as its target Fibroblast growth factor receptor 3 (Homo sapiens, UniProt P22607). The experiment in a line: Inhibition of N-terminal GST-tagged human FGFR3 cytoplasmic domain (436-806 end amino acids residues) expressed in baculovirus expression system preincubated for 30 to 120 mins followed by incubation with substrate and ATP for 30 mins by off-chip mobility shift assay.

pIC50: −log10 of the molar value. A value given as a limit tells only on which side of the number the result lay.

We go through 19 compounds from ChEMBL document CHEMBL4627366, “Structure-based drug design of 1,3,5-triazine and pyrimidine derivatives as novel FGFR3 inhibitors with high selectivity over VEGFR2” (Bioorg Med Chem, 2020).

Chain of Vascular endothelial growth factor receptor 2 (P35968 whole entry, the tested form may be a part): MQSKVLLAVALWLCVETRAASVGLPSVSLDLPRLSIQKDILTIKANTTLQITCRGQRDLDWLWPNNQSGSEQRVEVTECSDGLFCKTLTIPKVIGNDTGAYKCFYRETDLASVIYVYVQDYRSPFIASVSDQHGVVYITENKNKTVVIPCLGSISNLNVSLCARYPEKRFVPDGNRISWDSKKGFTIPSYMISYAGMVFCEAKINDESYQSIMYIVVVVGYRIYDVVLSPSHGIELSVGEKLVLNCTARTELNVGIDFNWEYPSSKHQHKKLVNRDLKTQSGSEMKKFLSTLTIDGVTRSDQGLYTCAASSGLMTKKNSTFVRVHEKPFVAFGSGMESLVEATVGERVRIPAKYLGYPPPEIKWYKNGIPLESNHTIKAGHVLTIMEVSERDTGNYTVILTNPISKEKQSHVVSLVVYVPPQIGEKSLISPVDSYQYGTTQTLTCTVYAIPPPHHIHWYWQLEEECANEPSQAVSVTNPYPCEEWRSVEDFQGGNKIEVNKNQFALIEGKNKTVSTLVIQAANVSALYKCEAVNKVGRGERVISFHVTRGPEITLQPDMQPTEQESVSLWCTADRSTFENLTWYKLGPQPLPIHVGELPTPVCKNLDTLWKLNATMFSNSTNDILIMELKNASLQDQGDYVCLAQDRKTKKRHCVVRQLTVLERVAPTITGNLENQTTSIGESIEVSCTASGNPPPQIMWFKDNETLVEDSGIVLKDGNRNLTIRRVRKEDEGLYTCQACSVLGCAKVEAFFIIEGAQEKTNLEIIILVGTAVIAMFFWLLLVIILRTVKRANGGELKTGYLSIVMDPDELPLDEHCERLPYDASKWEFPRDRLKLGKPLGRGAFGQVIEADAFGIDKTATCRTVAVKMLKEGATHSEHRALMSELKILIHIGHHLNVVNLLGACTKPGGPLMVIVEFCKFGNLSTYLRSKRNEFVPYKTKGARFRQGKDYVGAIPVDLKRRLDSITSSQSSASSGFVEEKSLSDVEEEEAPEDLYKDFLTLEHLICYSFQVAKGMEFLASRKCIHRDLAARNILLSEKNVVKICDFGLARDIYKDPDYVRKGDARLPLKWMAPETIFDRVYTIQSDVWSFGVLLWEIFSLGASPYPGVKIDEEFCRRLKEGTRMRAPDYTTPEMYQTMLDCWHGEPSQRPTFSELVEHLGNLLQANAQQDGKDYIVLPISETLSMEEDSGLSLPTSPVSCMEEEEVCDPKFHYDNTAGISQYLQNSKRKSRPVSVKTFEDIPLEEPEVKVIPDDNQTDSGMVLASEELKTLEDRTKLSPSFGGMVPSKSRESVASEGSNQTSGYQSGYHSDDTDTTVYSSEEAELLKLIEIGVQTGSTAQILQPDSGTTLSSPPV
Chain of Fibroblast growth factor receptor 1 (P11362 whole entry, the tested form may be a part): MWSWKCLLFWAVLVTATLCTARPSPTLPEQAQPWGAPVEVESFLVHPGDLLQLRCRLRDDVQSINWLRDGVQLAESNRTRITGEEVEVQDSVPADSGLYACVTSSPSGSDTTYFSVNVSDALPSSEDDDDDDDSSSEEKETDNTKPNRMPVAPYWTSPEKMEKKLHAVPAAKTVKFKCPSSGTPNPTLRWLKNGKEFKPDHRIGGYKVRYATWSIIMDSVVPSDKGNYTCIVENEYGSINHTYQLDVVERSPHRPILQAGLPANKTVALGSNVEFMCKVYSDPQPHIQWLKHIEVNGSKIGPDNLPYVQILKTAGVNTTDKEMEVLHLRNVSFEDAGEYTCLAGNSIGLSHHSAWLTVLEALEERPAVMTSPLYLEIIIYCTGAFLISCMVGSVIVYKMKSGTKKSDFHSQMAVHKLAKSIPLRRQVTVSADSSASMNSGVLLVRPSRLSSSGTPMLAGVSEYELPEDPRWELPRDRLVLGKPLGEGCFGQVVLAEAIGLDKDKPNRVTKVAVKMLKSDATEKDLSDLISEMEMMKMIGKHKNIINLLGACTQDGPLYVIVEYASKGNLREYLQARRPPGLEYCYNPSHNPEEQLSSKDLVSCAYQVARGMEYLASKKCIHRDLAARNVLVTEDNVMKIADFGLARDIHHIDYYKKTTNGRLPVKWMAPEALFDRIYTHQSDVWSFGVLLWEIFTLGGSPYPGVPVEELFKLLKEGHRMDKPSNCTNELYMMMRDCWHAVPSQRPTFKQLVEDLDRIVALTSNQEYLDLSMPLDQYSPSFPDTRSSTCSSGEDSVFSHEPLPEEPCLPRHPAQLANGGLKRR
Chain of Fibroblast growth factor receptor 4 (P22455 whole entry, the tested form may be a part): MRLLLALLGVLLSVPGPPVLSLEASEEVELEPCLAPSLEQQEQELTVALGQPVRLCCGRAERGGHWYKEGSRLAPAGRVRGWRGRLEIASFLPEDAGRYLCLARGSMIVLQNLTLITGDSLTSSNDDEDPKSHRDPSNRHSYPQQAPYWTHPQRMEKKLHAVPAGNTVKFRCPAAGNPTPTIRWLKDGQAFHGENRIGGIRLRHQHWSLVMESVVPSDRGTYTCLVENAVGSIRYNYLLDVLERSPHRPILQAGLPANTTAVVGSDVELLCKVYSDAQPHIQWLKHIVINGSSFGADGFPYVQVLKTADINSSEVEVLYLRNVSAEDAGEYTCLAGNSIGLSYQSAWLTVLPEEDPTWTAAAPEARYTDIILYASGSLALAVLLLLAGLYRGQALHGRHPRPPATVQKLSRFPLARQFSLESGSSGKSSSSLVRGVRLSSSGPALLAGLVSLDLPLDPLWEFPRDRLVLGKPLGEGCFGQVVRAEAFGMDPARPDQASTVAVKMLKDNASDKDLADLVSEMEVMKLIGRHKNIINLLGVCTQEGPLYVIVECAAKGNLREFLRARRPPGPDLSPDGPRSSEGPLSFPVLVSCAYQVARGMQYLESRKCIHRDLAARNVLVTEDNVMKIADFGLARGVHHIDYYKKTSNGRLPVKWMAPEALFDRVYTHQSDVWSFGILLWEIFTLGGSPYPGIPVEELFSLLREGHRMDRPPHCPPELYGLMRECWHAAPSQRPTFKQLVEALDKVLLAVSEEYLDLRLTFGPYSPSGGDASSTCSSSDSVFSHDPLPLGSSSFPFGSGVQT
Chain of Fibroblast growth factor receptor 3 (P22607 whole entry, the tested form may be a part): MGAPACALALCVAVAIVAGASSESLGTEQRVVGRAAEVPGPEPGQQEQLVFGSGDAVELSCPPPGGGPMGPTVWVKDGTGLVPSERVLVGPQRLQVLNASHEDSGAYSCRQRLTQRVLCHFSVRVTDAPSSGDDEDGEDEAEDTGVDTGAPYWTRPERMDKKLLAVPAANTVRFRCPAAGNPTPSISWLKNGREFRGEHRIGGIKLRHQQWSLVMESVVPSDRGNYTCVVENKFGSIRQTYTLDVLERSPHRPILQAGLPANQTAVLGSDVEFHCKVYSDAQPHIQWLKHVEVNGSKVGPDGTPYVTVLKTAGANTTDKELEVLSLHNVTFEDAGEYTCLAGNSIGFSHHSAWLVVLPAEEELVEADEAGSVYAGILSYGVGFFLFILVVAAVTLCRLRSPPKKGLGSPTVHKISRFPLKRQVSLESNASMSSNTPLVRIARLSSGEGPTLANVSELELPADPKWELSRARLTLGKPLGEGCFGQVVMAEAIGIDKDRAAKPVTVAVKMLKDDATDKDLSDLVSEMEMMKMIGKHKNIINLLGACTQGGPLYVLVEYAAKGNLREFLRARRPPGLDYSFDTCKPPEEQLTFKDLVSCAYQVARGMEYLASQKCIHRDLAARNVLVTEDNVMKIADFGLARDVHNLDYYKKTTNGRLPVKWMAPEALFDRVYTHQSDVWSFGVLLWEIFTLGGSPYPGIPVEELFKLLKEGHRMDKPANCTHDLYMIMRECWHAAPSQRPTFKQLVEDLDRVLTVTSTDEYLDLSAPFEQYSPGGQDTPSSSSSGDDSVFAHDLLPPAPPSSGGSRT

As for `CCNS(=O)(=O)c1ccccc1Nc1nc(Nc2ccc(N3CCC(N4CCN(C)CC4)CC3)c(OC)c2)ncc1NC(=O)c1cc(OC)cc(OC)c1`, the pIC50 is 7.13 in assay [1]; 8.51 in assay [2]; less than 6.00 in assay [3]; 8.68 in assay [4]; 7.08 in assay [5].

Turning to `CCNS(=O)(=O)c1ccccc1Nc1nc(Nc2ccc(N3CCC(N4CCN(C)CC4)CC3)c(OC)c2)ncc1NC(=O)c1cc(OC)ccc1OC`, the pIC50 in assay [3] was 6.36.

As to `CCNS(=O)(=O)c1ccccc1Nc1ncnc(Nc2ccc(N3CCN(C)CC3)c(OCC(=O)O)c2)n1`, the pIC50 in assay [3] is 6.92. For the compound `CCNS(=O)(=O)c1ccccc1Nc1ncnc(Nc2ccc(N3CCN(C)CC3)c(OCCOC)c2)n1`, the pIC50 in assay [3] is 6.51. Still for that read-out and setting: next, `CCNS(=O)(=O)c1ccccc1Nc1nc(Nc2ccc(N3CCC(N4CCN(C)CC4)CC3)c(OC)c2)ncc1-c1cc(OC)cc(OC)c1`: 7.42. `CCNS(=O)(=O)c1ccccc1Nc1nc(Nc2ccc(N3CCC(N4CCN(C)CC4)CC3)c(OC)c2)ncc1Cc1cc(OC)cc(OC)c1`: the pIC50 in assay [6] and in assay [3] was less than 6.00 each time. Turning to `CCNS(=O)(=O)c1ccccc1Nc1nc(Nc2ccc(N3CCC(N4CCN(C)CC4)CC3)c(OC)c2)ncc1NC(=O)c1nc(OC)cc(OC)n1`, in assay [3], the pIC50 was 6.88. The same measure, in the same setting: next, `CCNS(=O)(=O)c1ccccc1Nc1ncnc(Nc2ccc(N3CCN(C)CC3)c(OCCN3CCOCC3)c2)n1`: 6.24. Same read-out and setting: next, `CCNS(=O)(=O)c1ccccc1Nc1ncnc(Nc2ccc(N3CCN(C)CC3)c(OCC(=O)OCC)c2)n1`: 6.50; `CCNS(=O)(=O)c1ccccc1Nc1nc(Nc2ccc(N3CCC(N4CCN(C)CC4)CC3)c(OC)c2)ncc1NC(=O)c1cc(OC)nc(OC)n1`: 6.64. On the same count and under the same terms, to `CCNS(=O)(=O)c1ccccc1Nc1nc(Nc2ccc(N3CCC(N4CCN(C)CC4)CC3)c(OC)c2)ncc1NC(=O)c1cc(O)cc(O)c1` belongs 6.15; to `CCNS(=O)(=O)c1ccccc1Nc1ncnc(Nc2ccc(N3CCN(C)CC3)c(OCCN3CCN(C)CC3)c2)n1`, 6.47; to `CCNS(=O)(=O)c1ccccc1Nc1ncnc(Nc2ccc(N3CCC(N4CCN(C)CC4)CC3)c(OC)c2)n1`, 6.58. As to `CCNS(=O)(=O)c1ccccc1Nc1nc(Nc2ccc(N3CCC(N4CCN(C)CC4)CC3)c(OC)c2)ncc1NC(=O)c1cc(C)cc(C)c1`, in assay [3], the pIC50 is 6.26.

As to `CCNS(=O)(=O)c1ccccc1Nc1ncnc(Nc2ccc(N3CCN(C)CC3)c(OC)c2)n1`, the pIC50 in assay [3] is 6.47. In the case of `CCNS(=O)(=O)c1ccccc1Nc1nc(Nc2ccc(N3CCC(N4CCN(C)CC4)CC3)c(OC)c2)ncc1CCc1cc(OC)cc(OC)c1`, the pIC50 in assay [3] was 6.53. Same read-out and setting: next, `CCNS(=O)(=O)c1ccccc1Nc1ncnc(Nc2ccc(N3CCN(C)CC3)c(OCCCN3CCOCC3)c2)n1`: 6.13; `CCNS(=O)(=O)c1ccccc1Nc1ncnc(Nc2ccc(N3CCN(C)CC3)c(OCCOCCOC)c2)n1`: 6.26. Same read-out and setting: to `CCNS(=O)(=O)c1ccccc1Nc1nc(Nc2ccc(N3CCC(N4CCN(C)CC4)CC3)c(OC)c2)ncc1NC(=O)c1cccc(OC)c1OC` belongs 6.34.
